Source: PubChem (The Scripps Research Institute Molecular Screening Center)
An excerpt weighted towards active compounds, which were near 3.3% of everything screened.
HTR1E antagonist – 5-HT1E (human) receptor antagonism; P28566; CHO 5-HT1E Ga15 NFAT-bla reporter, FRET, antagonist; inhibition, % at 6 µM; hit rate 0.99% among 65,000; AID 571;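 active = inhibition above a set limit, the mean inhibition across every tested compound plus 3 SD, cut at about 29% in these data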;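 note: signal is the 460 over 535 nm emission ratio of beta-lactamase substrate; 0% = agonist plus DMSO wells and 100% = wells without agonist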
HEK293 NFkB inh – lowers PMA/ionomycin-induced NF-kB signal in HEK293 cells | inhibition, % at 3 µM | AID 465 | HEK-293 NF-kB luciferase reporter, luminescence | hit rate 0.21% among 62,000;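 active = inhibition above the mean of all tested compounds plus 3 SD, cut at about 40% in these data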;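 note: 0% = stimulated DMSO wells and 100% = 10 µM reference inhibitor 5653914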
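Material: HEK-293 cells with stable firefly luciferase reporter driven by four HIV NF-kB elements / Also added: PMA plus ionomycin mix as NF-kB-activating stimulus / Compound dosing: 3 µM once, 0.30% DMSO / Times: 1 h pretreatment, 16 h stimulation, 37 °C / Signal: luminescence / Evaluation: per-plate % inhibition versus controls / Benchmarks: DMSO and 10 µM reference inhibitor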
5HT1a ag – 5-HT1a (human) receptor agonism. P08908. CHO 5-HT1a Ga15 NFAT-bla reporter, FRET ratio; 0% basal, 100% maximal reference agonist. activation, % at 10 µM. hit rate 0.56% among 65,000. AID 567;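 active = activation above the screen-wide mean activation plus 3 SD, cut at about 19% in these data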;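 note: 0% = DMSO wells and 100% = 5-CT at EC100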
Target sequence (P08908 whole entry, looked up): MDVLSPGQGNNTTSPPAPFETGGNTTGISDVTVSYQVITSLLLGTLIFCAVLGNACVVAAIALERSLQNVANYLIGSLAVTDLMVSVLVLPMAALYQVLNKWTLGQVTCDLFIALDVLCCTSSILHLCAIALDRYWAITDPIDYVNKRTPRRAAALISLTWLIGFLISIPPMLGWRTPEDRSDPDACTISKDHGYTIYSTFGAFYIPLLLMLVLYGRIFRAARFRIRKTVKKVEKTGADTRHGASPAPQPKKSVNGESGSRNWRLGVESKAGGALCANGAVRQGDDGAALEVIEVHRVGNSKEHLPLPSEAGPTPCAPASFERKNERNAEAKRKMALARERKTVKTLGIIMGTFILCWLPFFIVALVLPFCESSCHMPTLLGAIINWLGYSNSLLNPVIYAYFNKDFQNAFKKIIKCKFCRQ
5HT1E ag – agonists of human 5-HT1E serotonin receptor; CHO 5-HT1E Ga15 NFAT-bla reporter, FRET; 0% DMSO wells, 100% control agonist wells; activation, % at 6 µM; P28566; hit rate 0.69% among 65,000;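 active = activation above a set limit, the screen-wide mean activation plus 3 SD, cut at about 8.5% in these data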;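 note: 100% = positive control agonist at 1 µM giving full maximal response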
Jurkat viability – cytotoxic compounds reducing Jurkat cell viability; Jurkat E6.1 viability, ATP luminescence, 48 h; inhibition, % at 4 µM; hit rate 1.2% among 56,000; AID 463;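 active = inhibition above the mean inhibition of all tested compounds plus 3 SD, cut at about 28% in these data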
5HT1a antag – 5-HT1a (human) receptor antagonism. CHO 5-HT1a Ga15 NFAT-bla reporter, antagonist mode. inhibition, % at 10 µM. hit rate 0.68% among 62,000;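 active = inhibition above the mean of all tested compounds plus 3 SD, cut at about 43% in these data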;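 note: receptor stimulated by 5-CT agonist at 100 nM near EC80; beta-lactamase reporter measured by ratiometric fluorescence of a cleavable substrate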
The depositor's hits bear a star.

CCN(CC)c1ccc(NC(=O)C2CCCN(S(=O)(=O)c3cccnc3)C2)c(C)c1 (centres undefined) was read as HTR1E antagonist 32*, HEK293 NFkB inh 19, 5HT1a ag 0, 5HT1E ag 0, Jurkat viability 4 and 5HT1a antag -4.
Screening Cn1c(C(=O)N(Cc2ccccc2)Cc2ccccn2)cc2sccc21 returned HTR1E antagonist 2, HEK293 NFkB inh 18, 5HT1a ag 1, 5HT1E ag -1, Jurkat viability 4 and 5HT1a antag 22.
Screening Cc1ccc(-c2csc(NC(=O)CSc3ncn(-c4ccccc4)n3)n2)cc1 returned HTR1E antagonist -3, HEK293 NFkB inh 2, 5HT1a ag 5, 5HT1E ag 0, Jurkat viability 5 and 5HT1a antag 11.
c1ccc2c(c1)[nH]c1c(N3CCSCC3)ncnc12 was read as HTR1E antagonist 23, 5HT1a ag 3 and 5HT1E ag 0.
`O=C(NCc1ccccc1)NC1(C(=O)N2CCCC2)CCCCC1` gave HTR1E antagonist 2, HEK293 NFkB inh 13, 5HT1a ag -1, 5HT1E ag 89*, Jurkat viability -3 and 5HT1a antag 6.
Screening CCOC(=O)C1CCN(C(=O)Cc2c(C(=O)O)n(C)c3ccccc23)CC1 returned HTR1E antagonist 10, HEK293 NFkB inh 2, 5HT1a ag 0, 5HT1E ag 117*, Jurkat viability -2 and 5HT1a antag 2.
`O=C(c1cccc(Cl)c1)N1CCN(C(=O)c2ccccc2F)CC1` gave HTR1E antagonist -1, 5HT1a ag 2 and 5HT1E ag 1.
Cc1cccc(OCc2nnc(SCc3cc(=O)n4cc(Br)ccc4n3)o2)c1 was read as HTR1E antagonist 1, HEK293 NFkB inh 25, 5HT1a ag 1, 5HT1E ag 0, Jurkat viability -3 and 5HT1a antag 10.
Screening CCN(CC)C(=O)CSc1nc2ccc(NC(=O)CSc3nccn3C)cc2s1 returned HTR1E antagonist -1, HEK293 NFkB inh 6, 5HT1a ag 3, 5HT1E ag -1, Jurkat viability -7 and 5HT1a antag 0.
Screening COc1ccc(Cl)cc1S(=O)(=O)n1cnc2ccccc21 returned HTR1E antagonist -5, HEK293 NFkB inh 15, 5HT1a ag 0, 5HT1E ag 0, Jurkat viability 53* and 5HT1a antag 12.
For Cc1ccc2c(CC(=O)NCc3ccco3)coc2c1C the results were HTR1E antagonist 1, HEK293 NFkB inh 14, 5HT1a ag -1, 5HT1E ag 0, Jurkat viability 69* and 5HT1a antag 9.
Screening CCOC(=O)N1CCN(C(=O)CSc2nc3c(cnn3-c3ccc(Cl)cc3)c(=O)[nH]2)CC1 returned HTR1E antagonist -20, HEK293 NFkB inh 15, 5HT1a ag 3, 5HT1E ag 1, Jurkat viability -4 and 5HT1a antag -17.
`CCOc1ccc(C2=Nn3c(nnc3-c3ccccn3)SC2)cc1` gave HTR1E antagonist -3, 5HT1a ag 0 and 5HT1E ag -2.
For COc1cc2c(cc1OC)C1=C(C#N)CC/C(=N\S(=O)(=O)c3ccccc3)N1CC2 the results were HTR1E antagonist 66*, HEK293 NFkB inh 10, 5HT1a ag 3, 5HT1E ag 1, Jurkat viability -5 and 5HT1a antag 5.
`Cc1nnc2n1N=CC=C(C(C)(C)C)S2` gave HTR1E antagonist -7, HEK293 NFkB inh -3, 5HT1a ag -5, 5HT1E ag 2, Jurkat viability 0 and 5HT1a antag 15.
Screening Cc1ccc(=O)n(C(C(=O)NCc2ccco2)C(=O)c2ccc(F)cc2)c1 (centres undefined) returned HTR1E antagonist -2, HEK293 NFkB inh 14, 5HT1a ag -1, 5HT1E ag 1, Jurkat viability 0 and 5HT1a antag 3.
COc1ccc(-c2nc(C#N)c(NCc3ccc(F)cc3)o2)cc1OC was read as HTR1E antagonist 30*, HEK293 NFkB inh 21, 5HT1a ag 0, 5HT1E ag 1, Jurkat viability 16 and 5HT1a antag 3.
COC(=O)c1cc2oc(C)cc2n1CC(=O)N(C)c1ccccc1 was read as HTR1E antagonist -5, HEK293 NFkB inh 18, 5HT1a ag -1, 5HT1E ag 11*, Jurkat viability -1 and 5HT1a antag -6.
Screening CCOC(=O)C1=C(C)N=C2SC(C)C(=O)N2C1c1cccc(F)c1 (centres undefined) returned HTR1E antagonist 3, 5HT1a ag 1 and 5HT1E ag 0.
Screening O=c1c2[nH]c3ccc(F)cc3c2ncn1CCCn1ccnc1 returned HTR1E antagonist 0, HEK293 NFkB inh 19, 5HT1a ag 13, 5HT1E ag 0, Jurkat viability 33* and 5HT1a antag -5.
For O=C(O)c1ccc(COc2ccccc2Cl)cc1 the results were HTR1E antagonist 5, HEK293 NFkB inh 1, 5HT1a ag -2, 5HT1E ag 0, Jurkat viability -3 and 5HT1a antag -2.
For CCn1ncc(C2=NOC(C(=O)Nc3c(C)n(C)n(-c4ccccc4)c3=O)C2)c1C (centres undefined) the results were HTR1E antagonist -6, HEK293 NFkB inh 0, 5HT1a ag 2, 5HT1E ag 1, Jurkat viability -16 and 5HT1a antag 3.
For COc1cc(CSc2nnnn2-c2ccc(C)cc2)cc(OC)c1OC the results were HTR1E antagonist 12, HEK293 NFkB inh 44*, 5HT1a ag -1, 5HT1E ag 0, Jurkat viability 89* and 5HT1a antag 22.
Screening Cc1cccc2cc(C#N)c(NCCNS(=O)(=O)c3ccc4c(c3)OCCO4)nc12 returned HTR1E antagonist 24, HEK293 NFkB inh -2, 5HT1a ag 4, 5HT1E ag 1, Jurkat viability 9 and 5HT1a antag -13.
Screening Cc1oc(-c2cccc(Cl)c2)nc1CN1CCCC(C(=O)NCCCN2CCOCC2)C1 (centres undefined) returned HTR1E antagonist 6, HEK293 NFkB inh -13, 5HT1a ag 30*, 5HT1E ag 0, Jurkat viability 4 and 5HT1a antag 16.
`C=C(C)c1nc(N)nc(N)n1` gave HTR1E antagonist 2, HEK293 NFkB inh -3, 5HT1a ag 32*, 5HT1E ag 0, Jurkat viability 5 and 5HT1a antag 12.
For COc1cccc(-c2nnc3n2N=C(C(C)(C)C)CS3)c1 the results were HTR1E antagonist 51*, HEK293 NFkB inh 50*, 5HT1a ag -1, 5HT1E ag -1 and 5HT1a antag 76*.
Screening COc1ccc(S(=O)(=O)N2CCN(c3nc4ccccc4nc3-n3nc(C)cc3C)CC2)cc1 returned HTR1E antagonist -9, HEK293 NFkB inh 8, 5HT1a ag 1, 5HT1E ag 1, Jurkat viability 2 and 5HT1a antag 6.
